Screens from PubChem BioAssay.
Sampled rows, rich in hits. Any-hit rate of the full collection: about 1.4%.
NR2E3 ag-1 = activates human NR2E3 receptor | CHO-S Gal4-NCOR/VP16-NR2E3 two-hybrid, luciferase | inhibition of corepressor binding, % at 3.98 µM | actives 0.35% (n = 360,000);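 active means inhibition above the mean of all tested compounds plus 3 SD, cut at about 70% in these data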;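 further: 0% = DMSO with NR2E3 transfected cells and 100% = cells lacking NR2E3 construct; higher means lower luciferase signal from less NR2E3 corepressor binding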
Target sequence (Q9Y5X4 whole entry, looked up, the tested form may be a part): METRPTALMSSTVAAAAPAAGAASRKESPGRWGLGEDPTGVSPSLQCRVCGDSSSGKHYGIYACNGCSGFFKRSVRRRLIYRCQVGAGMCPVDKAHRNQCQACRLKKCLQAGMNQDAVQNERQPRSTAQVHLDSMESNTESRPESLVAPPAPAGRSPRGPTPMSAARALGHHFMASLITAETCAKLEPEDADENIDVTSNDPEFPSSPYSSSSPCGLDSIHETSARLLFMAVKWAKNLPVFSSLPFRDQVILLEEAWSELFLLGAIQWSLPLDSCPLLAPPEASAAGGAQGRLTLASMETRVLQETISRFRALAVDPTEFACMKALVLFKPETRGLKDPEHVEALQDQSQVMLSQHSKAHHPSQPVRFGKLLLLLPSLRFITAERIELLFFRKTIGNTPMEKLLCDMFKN
NR1D1 modulator = modulators of human Rev-erb alpha DNA binding; Rev-erbα–FITC-DNA binding, fluorescence polarization, 90 min; actives 0.79% (n = 370,000); activity, % at 10 µM; P20393;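 active means activity above about 14%, limit read from the data; passing the limit was not always enough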;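 further: 0% = DMSO wells with 35 nM protein and 100% = DMSO wells with 750 nM protein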
NR2E3 ag-2 = activates human photoreceptor nuclear receptor NR2E3; inhibition of corepressor binding, % at 4.78 µM; AID 2300; actives 0.12% (n = 320,000); GST-NR2E3/biotin-RetCOR TR-FRET, 1536-well;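 active means percent inhibition above the cutoff of mean plus 3 SD of all tested compounds, set per screening campaign, cut at about 20% in these data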;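 further: 0% = DMSO wells and 100% = biotin wells as full block of FRET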
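Test system – NR2E3–RetCOR corepressor complex · Quantity – NR2E3 fusion 1.35 nM · Buffer or medium – Tris pH 7.5 · Incubation – Compound–protein incubation for 5 h at 4 °C · Technique – TR-FRET, Eu(K)-anti-GST donor, streptavidin-D2 acceptor, ex 340, em 617/671 nm · Evaluation – percent inhibition of 671/617 nm emission ratio versus biotin and DMSO controls · Plate – 1536-well format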
PG9 binder = small molecules binding HIV-1 gp120 antibody PG9. inhibition, % at 6.7 µM. TR-FRET gp120-PG9 antibody binding. actives 0.43% (n = 360,000); in the data active means inhibition above about 8.5%
NR2E3 ag confirm = NR2E3 agonism confirmed in two-hybrid assay; shares compounds with NR2E3 ag-1; actives 51% (n = 2,300); CHO-S mammalian two-hybrid NR2E3-NCOR, luciferase luminescence; inhibition, % at 3.98 µM;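 active means average inhibition above a cutoff equal to the mean inhibition of all tested compounds plus one SD, cut at about 70% in these data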;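 further: 0% = DMSO in NR2E3 cells and 100% = DMSO in cells lacking NR2E3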
GAL4-VP16 luc = counter-screen for NR2E3 agonists: GAL4-VP16 reporter inhibitors | shares compounds with NR2E3 ag-1 | CHO-S GAL4-VP16 luciferase reporter, luminescence | inhibition, % at 3.98 µM | actives 29% (n = 2,300) | AID 624379;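 active means mean inhibition above a cutoff equal to the average over all tested compounds plus one standard deviation, cut at about 70% in these data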;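 further: luciferase from a UAS reporter driven by GAL4-VP16 transactivation; 0% = DMSO with VP16-transfected cells and 100% = DMSO with cells lacking VP16; higher means less reporter light so more repression of VP16 activity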
* = called active by the depositor; / = not tested or not shown.

SMILES	NR2E3 ag-1	NR1D1 modulator	NR2E3 ag-2	PG9 binder	NR2E3 ag confirm	GAL4-VP16 luc
CCc1ccc(NC(=S)N(CCCN2CCOCC2)Cc2ccco2)cc1	66	-3	-2	-2	-7	-11
Cc1ccc(S(=O)(=O)Nc2cnc3ccccc3c2)cc1	49	0	1	3	44	41
CCCCC/C=C/CCC(=O)N[C@H]1[C@H](Oc2c3cc4cc2Oc2ccc(cc2Cl)[C@@H](O[C@@H]2O[C@H](CO)[C@@H](O)[C@H](O)[C@H]2NC(C)=O)[C@@H]2NC(=O)[C@H](NC(=O)[C@@H]4NC(=O)[C@H]4NC(=O)C(Cc5ccc(c(Cl)c5)O3)NC(=O)[C@H](N)c3ccc(O)c(c3)Oc3cc(O)cc4c3)c3ccc(O)c(c3)-c3c(O[C@@H]4O[C@H](CO)[C@@H](O)[C@H](O)[C@@H]4O)cc(O)cc3[C@@H](C(=O)O)NC2=O)O[C@H](CO)[C@@H](O)[C@@H]1O	/	-4	/	/	/	/
O=C(NC(=O)N1CCN(c2cccc(Cl)c2)CC1)c1ccccc1	51	-2	-2	-1	85*	35
Nc1c(-c2ccccc2)cnc2c(-c3ccccc3)cnn12	-106	-4	0	-3	/	/
NC(=O)c1ccccc1OCC(=O)N1CCC(Cc2ccccc2)CC1	77*	-3	2	2	92*	74*
CCc1csc(N2[C@H](CN(CCOC)S(=O)(=O)c3ccccc3[N+](=O)[O-])[C@H](c3ccccc3)[C@@H]2CO)n1	/	10	/	/	/	/
CNCC[C@@H](Oc1ccccc1)c1ccccc1	/	-7	/	/	/	/
CCCCNC(=O)C[C@H]1C[C@@]2(C(=O)OC)C(=C[C@H](C3CCCC3)O[C@@H]2C)N(CCC2=CCCCC2)C1=O	/	2	/	/	/	/
Cn1ncc(Cl)c(Oc2ccccc2)c1=O	-11	5	4	/	/	/
CCCCCCCCNc1ncnc2[nH]ncc12	73*	1	/	-2	84*	73*
CC(Oc1ccc(Br)cc1)C(=O)Nc1nc(-c2ccccn2)cs1 (stereo unspecified)	76*	-3	-3	-1	19	13
O=C(CSc1nc2ccc(Cl)cc2[nH]1)c1c[nH]c2ccccc12	-25	1	1	-2	/	/
CCc1cccc(CC)c1NC(=O)/C(C#N)=C/c1ccccc1C(F)(F)F	75*	-2	-1	0	67	61
COCCNC(=O)CSCc1nc(-c2ccc(SC)cc2)oc1C	92*	-2	3	3	85*	86*
CCCCCC[C@@H](CCCc1ccccc1OC)CN(CCCC)S(C)(=O)=O	/	0	/	/	/	/
CS(=O)(=O)n1nc(-c2ccc(Cl)cc2)nc1N	-11	3	2	0	/	/
O=C1c2ccccc2C(=O)c2[nH]c(=O)[nH]c21	68	-14	-4	-20	75*	32
O=[N+]([O-])c1cnc2ccccc2c1Sc1ccccc1	/	-4	/	/	/	/
O=C(CCn1nnc2ccccc21)N1CCN(c2ccccc2F)CC1	/	-10	/	/	/	/
O=C(NCc1ccc(C(F)(F)F)cc1)c1ccc(-c2ccc(F)c(F)c2)c2ccoc12	-28	3	/	-1	/	/
Cc1ccc(NS(=O)(=O)c2ccc(-n3cccn3)cc2)c(Br)c1	49	11	/	0	62	48
CCCCNC(=O)C[C@H]1C[C@@]2(C(=O)OC)C(=C[C@H](C(C)(C)C)O[C@@H]2C)N(Cc2ccco2)C1=O	/	-1	/	/	/	/
CCN(CC(=O)NCc1cccs1)C(=O)c1ccc(-c2cccc(C(F)(F)F)c2)o1	54	-5	1	-1	20	-7
O=C(Nc1ccnc(-c2cccnc2)n1)c1ccc(F)cc1	/	/	1	/	/	/
SMILES	NR2E3 ag-1	NR1D1 modulator	NR2E3 ag-2	PG9 binder	NR2E3 ag confirm	GAL4-VP16 luc
C[C@H]1OC(n2cc(F)c(=O)[nH]c2=O)[C@H](O)[C@@H]1O (stereo partly specified)	/	-3	/	/	/	/
Clc1ccc(SCc2cc(N3CCOCC3)nc(-c3ccccn3)n2)cc1	95*	2	0	-1	58	43
Cc1cccc(NS(=O)(=O)c2ccc(-c3cnc(C4CC4)o3)cc2)c1C	83*	5	2	-2	77*	39
COC(=O)c1c(-c2ccc(C)cc2)csc1NC(=O)Cc1ccc(OC)c(OC)c1	57	10	/	-1	22	32
CN(C)c1ccc(C=Cc2ccnc3ccccc23)cc1N	52	-3	/	-2	24	-1
Cc1ccc(OCC(=O)N2N=C(C(F)(F)F)CC2(O)C(C)(C)C)cc1C (stereo unspecified)	51	0	3	0	59	47
O=C(NC(=O)N1CCN(c2cccc(Cl)c2)CC1)c1ccc(Cl)cc1	80*	0	0	0	95*	54
C=CCOC(=O)c1[nH]c2c(c1C)C(=O)CC(c1cc(OC)c(OC)c(OC)c1)C2 (stereo unspecified)	54	/	0	/	73*	45
CCCc1ccc(-c2ccc(/C=C/C(=O)O)cc2)nc1	75*	-2	-1	-3	85*	61
O=C(Cc1ccc(Cl)cc1Cl)Nc1ccncc1	64	-4	-2	0	/	/
Cc1ccc(C(=O)N2CCC(Oc3cccnc3)CC2)cc1	/	0	/	/	/	/
Cc1ccc(OCCCCn2cnc3ccccc32)c(C)c1	72*	4	-1	-2	89*	60
O=C(c1cc2sccc2n1Cc1ccc(F)cc1)N1CCN(c2nc3ccccc3s2)CC1	74*	1	2	2	92*	64
NC(=S)NN=Cc1nccc2ccccc12	75*	4	/	-1	15	-17
CCC(C)(C)C(=O)N1CCc2cc(S(=O)(=O)N(C)Cc3ccco3)ccc21	/	7	/	/	/	/
Cc1ccc(NS(=O)(=O)c2ccc(C3CCCCC3)cc2)cc1	77*	-2	0	0	94*	70
CCCNC(=O)c1ccc(N2CCC3(CC2)CC(c2ccccc2)=NO3)c(NC(=O)c2ccco2)c1	0	5	2	-1	/	/
N=C1SC(c2ccccc2)C(=O)N1c1ncc(Cc2ccccc2)s1 (stereo unspecified)	71*	0	0	1	-64	-15
COc1ccc(CNS(=O)(=O)c2ccc3c(c2)N(C(C)=O)CC(C)S3)cc1 (stereo unspecified)	68	4	6	3	23	37
COC(=O)[C@H](C(C)C)N1CCc2nnn(CC3CCCCC3)c2-c2cc(F)ccc2S1(=O)=O	/	-7	/	/	/	/
O=C(O)CCSc1nc2ccccc2s1	54	4	2	1	53	67
COC(=O)[C@]12C[C@H](CC(=O)NCc3ccc(OC)c(OC)c3)C(=O)N(Cc3ccc(Cl)cc3Cl)C1=C[C@H](C1CCCC1)O[C@@H]2C	/	-2	/	/	/	/
CCCCOCCCNc1ncnc2c1[nH]c1ccccc12	87*	-4	0	-3	96*	82*
CCC(NC(=O)c1ccc2c(ccn2Cc2cccc(-c3ccccc3C(=O)O)c2)c1)c1ccccc1 (stereo unspecified)	/	1	/	/	/	/
COc1ccc(-c2nn(-c3ccccc3)cc2/C=N/O)cc1OC	60	0	-2	1	38	11
O=C(OCC#CCSc1nnc(-c2cccc3ccccc23)o1)C1CC1	/	-1	/	/	/	/
